Calls of active or inactive are those of the source. The rule behind the calls is not given here.
Legend:
RAW264.7 [1] = experiment: Inhibition of MAPK signalling activation in mouse RAW264.7 cells assessed as reduction in LPS-induced p38 phosphorylation at 0.5 to 2 uM preincubated for 1 hr followed by LPS stimulation by Western blotting analysis; assay type: cell-based; details: dose 0.5-2 µM, TDE = time-dependent effect
Outline: (§1)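 Pretreatment 1 h with 0.5–2 µM, then LPS 0.5 µg/mL for 30 min. p-IκB, IκB, p-p65, p65, ERK, JNK, p38 and their phosphorylated forms, plus β-actin, detected by Western blot (RIPA lysis, SDS-PAGE, PVDF, primary 16 h at 4 °C, HRP secondary 1:5000, ECL).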

Rattus norvegicus [2] = experiment: Antiarthritic activity in Sprague-Dawley rat model of arthritis assessed as reduction in CFA-induced inflammatory cell infiltration at 20 mg/kg, ig administered daily for 28 days starting from 14 days post-immunization and measured every 3 days by H and E staining based histopathological analysis; assay type: functional, organism-based; details: time 28.0 day
Outline: (§2)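 AA rats (male SD, CFA intradermal into right hind paw) dosed intragastrically once daily at 20 or 40 mg/kg from day 14 to day 28. Killed after 29 days. Ankle joints fixed in 4% neutral buffered paraformaldehyde, decalcified in 10% EDTA, sectioned and H&E stained. Scored for synovial hyperplasia, inflammatory cell infiltration and cartilage destruction.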

Rattus norvegicus [3] = experiment: Antiarthritic activity in Sprague-Dawley rat model of arthritis assessed as reduction in CFA-induced synovial hyperplasia at 20 mg/kg, ig administered daily for 28 days starting from 14 days post-immunization and measured every 3 days by H and E staining based histopathological analysis; assay type: functional, organism-based; details: time 28.0 day; outline: as §2
Rattus norvegicus [4] = experiment: Antiarthritic activity in Sprague-Dawley rat model of arthritis assessed as reduction in CFA-induced cartilage destruction at 40 mg/kg, ig […] and measured every 3 days by H and E staining based histopathological analysis; assay type: functional, organism-based
RAW264.7 [5] = experiment: Cytotoxicity against mouse RAW264.7 cells assessed as reduction in cell viability at 20 uM incubated for 24 hrs by MTT assay; assay type: cell-based; details: raw264.7, 24 h
Outline: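 RAW264.7 cells (1 × 10^4/well, used 24 h after seeding) exposed to 20 µM for 24 h. MTT (5 mg/mL stock) added for 4 h, supernatant removed, crystals dissolved in DMSO with 10–15 min shaking, absorbance at 492 nm.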

RAW264.7 [6] = experiment: Activation of Nrf2/HO-1 signalling pathway in mouse RAW264.7 cells assessed as increase in nuclear Nrf2 protein expression at 0.5 to 2 uM preincubated for 1 hr followed by LPS stimulation and measured after 24 hrs by Western blotting analysis; assay type: cell-based; details: filed as activator, dose 0.5-2 µM, time 25.0 hrs
Outline: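 RAW264.7 cells (2 × 10^6/well, grown 24 h) pretreated 1 h with 0.5, 1, 2 µM, then LPS 0.5 µg/mL for 24 h. Lysed in RIPA with PMSF and phosphatase inhibitors, SDS-PAGE, PVDF transfer. Primary antibodies (anti-Nrf2 or anti-HO-1) 16 h at 4 °C, HRP secondary 1:5000 1 h at room temperature, ECL detection. β-actin used for normalization.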

RAW264.7 [7] = experiment: Inhibition of MAPK signalling activation in mouse RAW264.7 cells assessed as reduction in LPS-induced JNK phosphorylation at 0.5 to 2 uM preincubated for 1 hr followed by LPS stimulation by Western blotting analysis; assay type: cell-based; details: dose 0.5-2 µM, TDE = time-dependent effect; outline: as §1
RAW264.7 [8] = experiment: Inhibition of NF-kappaB activation in mouse RAW264.7 cells assessed as reduction in LPS-induced IkappaB protein degradation at 0.5 to 2 uM preincubated for 1 hr followed by LPS stimulation and measured after 30 mins by Western blotting analysis; assay type: cell-based; details: dose 0.5-2 µM, time 90.0 min; outline: as §1
Rattus norvegicus [9] = experiment: Antiarthritic activity in Sprague-Dawley rat model of arthritis assessed as reduction in CFA-induced cartilage destruction at 20 mg/kg, […] and measured every 3 days by H and E staining based histopathological analysis; assay type: functional, organism-based
RAW264.7 [10] = experiment: Inhibition of NF-kappaB activation in mouse RAW264.7 cells assessed as reduction in LPS-induced p65 nuclear translocation at 0.5 to 2 uM preincubated for 1 hr followed by LPS stimulation and measured after 30 mins by Western blotting analysis; assay type: cell-based; details: dose 0.5-2 µM, time 90.0 min
RAW264.7 [11] = experiment: Inhibition of NF-kappaB activation in mouse RAW264.7 cells assessed as reduction in LPS-induced p65 phosphorylation at 0.5 to 2 uM preincubated for 1 hr followed by LPS stimulation and measured after 30 mins by Western blotting analysis; assay type: cell-based; details: dose 0.5-2 µM, time 90.0 min; outline: as §1
RAW264.7 [12] = experiment: Antiinflammatory activity in mouse RAW264.7 cells assessed as inhibition of LPS-induced nitric oxide production preincubated for 1 hr followed by LPS stimulation and measured after 24 hrs by Griess reagent-based assay; assay type: functional, cell-based
RAW264.7 [13] = experiment: Anti-inflammatory activity in mouse RAW264.7 cells assessed as inhibition of LPS-induced iNOS protein expression preincubated for 1 hr followed by LPS stimulation and measured after 24 hrs by Western blot analysis; assay type: functional, cell-based; details: dose 0.5-2 µM, time 25.0 hrs
Outline: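 Cells pretreated 1 h with 0.5, 1, 2 µM, then LPS 0.5 µg/mL for 24 h. iNOS, COX-2 and β-actin detected by Western blot (RIPA lysis, PVDF, primary 16 h at 4 °C, HRP secondary, ECL). Blots representative of three separate experiments.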

Rattus norvegicus [14] = experiment: Antiarthritic activity in Sprague-Dawley rat model of arthritis assessed as reduction in CFA-induced inflammatory cell infiltration at 40 mg/kg, ig administered daily for 28 days starting from 14 days post-immunization and measured every 3 days by H and E staining based histopathological analysis; assay type: functional, organism-based; details: time 28.0 day; outline: as §2
RAW264.7 [15] = experiment: Activation of Nrf2/HO-1 signalling pathway in mouse RAW264.7 cells assessed as inhibition of LPS-induced NO production at 2 uM preincubated for 1 hr in presence of NAC followed by LPS stimulation and measured after 24 hrs by Griess reagent-based assay; assay type: cell-based; details: time 25.0 hrs
Outline: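 Cells pretreated 1 h with or without NAC 5 mM alongside 2 µM compound, then LPS 0.5 µg/mL for 24 h. Medium NO measured by Griess reagent. Means ± SD of three independent experiments.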

RAW264.7 [16] = experiment: Cytotoxicity against mouse RAW264.7 cells assessed as reduction in cell viability incubated for 24 hrs in absence of LPS by MTT assay; assay type: cell-based; details: RAW264.7, 24 h
RAW264.7 [17] = experiment: Cytotoxicity against mouse RAW264.7 cells assessed as reduction in cell viability incubated for 24 hrs in presence of LPS by MTT assay; assay type: cell-based; details: RAW264.7, 24 h
RAW264.7 [18] = experiment: Inhibition of LPS-induced ROS generation in mouse RAW264.7 cells at 0.5 to 2 uM preincubated for 1 hr followed by LPS stimulation and measured after 6 hrs by DCFH-DA staining based flow cytometry analysis; assay type: functional, cell-based; details: dose 0.5-2 µM, time 7.0 hrs
Outline: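 RAW264.7 cells (1.5 × 10^6/well, grown 24 h) pretreated 1 h with 0.5, 1, 2 µM, then LPS 0.5 µg/mL for 6 h. Loaded with DCFH-DA 30 min at 37 °C, washed three times with cold serum-free medium or PBS. Intracellular ROS read by flow cytometry.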

## COc1cc(OC)c2c(c1)C(C(O)c1ccc(OCc3ccc(F)cc3)cc1)OC2=O (stereo not drawn)
RAW264.7 [1]
  inhibition: Tde
Rattus norvegicus [2]
  Activity: Active
Rattus norvegicus [3]
  Activity: Active
Rattus norvegicus [4]
  Activity: Active
RAW264.7 [5]
  Activity: Non-Toxic
RAW264.7 [6]
  Activity: Active
RAW264.7 [7]
  inhibition: Tde
RAW264.7 [8]
  inhibition: Active
Rattus norvegicus [9]
  Activity: Active
RAW264.7 [10]
  inhibition: Active
RAW264.7 [11]
  inhibition: Active
RAW264.7 [12]
  IC50: 760 nM
RAW264.7 [13]
  inhibition: Dose-dependent effect
Rattus norvegicus [14]
  Activity: Active
RAW264.7 [15]
  Activity: inactive
RAW264.7 [16]
  IC50: > 40 µM
RAW264.7 [17]
  IC50: > 40 µM
RAW264.7 [18]
  inhibition: inactive

— ChEMBL document CHEMBL4765431, “Novel phthalide derivatives: Synthesis and anti-inflammatory activity in vitro and in vivo” (Eur J Med Chem, 2020)
